Biological target: T1, Or5p57 (Mus musculus) (UniProt Q8VEZ0)
T1 sequence (whole entry): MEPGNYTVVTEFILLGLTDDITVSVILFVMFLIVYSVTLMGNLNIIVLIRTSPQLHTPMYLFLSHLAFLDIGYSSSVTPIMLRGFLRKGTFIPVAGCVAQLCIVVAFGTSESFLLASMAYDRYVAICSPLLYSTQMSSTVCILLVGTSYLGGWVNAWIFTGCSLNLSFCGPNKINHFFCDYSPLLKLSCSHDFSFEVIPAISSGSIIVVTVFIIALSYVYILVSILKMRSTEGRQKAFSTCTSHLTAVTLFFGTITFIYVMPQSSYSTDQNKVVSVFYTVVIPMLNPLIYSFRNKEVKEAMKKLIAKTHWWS
Conditions: stereoisomer not certain
How it was run: (§1)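 Transient luciferase assays in mammalian cell lines were common, though methods varied by source. The values come from published papers and their supplementary material, with extra details from the original authors when needed. Responsive refers to a measured signal the original authors judged statistically different from baseline, and non-responsive (inactive) to the remainder.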
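Also: active if original authors judged signal statistically different from baseline.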

Compound | odorant receptor agonist call
CCCCCCCC(=O)[O-].[H+] | inactive
CCCCCO | inactive
CCCCCCCCC(=O)O | inactive
O=C(O)CCCBr | inactive
CCCCCCCO | active
CCCCCCCCO | inactive
O=C(O)CCCCCBr | inactive
O=C([O-])CCCCC(=O)[O-].[H+].[H+] | inactive
O=C(O)CCCCCC(=O)O | inactive
O=C([O-])CCCCCCCC(=O)[O-].[H+].[H+] | inactive
O=C([O-])CCCCCCC(=O)[O-].[H+].[H+] | inactive
CCCCCCCCCO | inactive
CCCCCCO | active
CCCCC(=O)O | inactive
CCCCCCC(=O)[O-].[H+] | inactive
O=C(O)CCCCBr | inactive

Biological target: T2, Or5p80 (Mus musculus) (UniProt Q8VG42)
T2 sequence (whole entry): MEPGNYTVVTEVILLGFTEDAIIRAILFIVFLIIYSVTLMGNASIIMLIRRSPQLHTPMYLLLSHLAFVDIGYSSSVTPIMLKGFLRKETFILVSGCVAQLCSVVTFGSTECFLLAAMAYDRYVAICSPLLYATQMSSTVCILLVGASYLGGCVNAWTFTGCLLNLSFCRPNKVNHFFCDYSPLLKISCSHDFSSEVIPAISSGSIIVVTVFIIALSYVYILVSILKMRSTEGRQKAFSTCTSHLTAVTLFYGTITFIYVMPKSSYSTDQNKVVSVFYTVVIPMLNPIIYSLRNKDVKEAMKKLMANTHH
Conditions: stereoisomer not certain
How it was run: as §1

Compound | odorant receptor agonist call
CC(C)=CCCC(C)=CCO | inactive
CC12CCC(CC1=O)C2(C)C (stereo unspecified) | inactive
CCCCCCCC(=O)[O-].[H+] | inactive
CCCCCO | inactive
CCCCCCCCC(=O)O | inactive
CCCCCCCCCS | inactive
CCCCCCCO | inactive
CCCCCCCCO | inactive
CCCCOC(=O)C(C)OC(=O)CCC (stereo unspecified) | inactive
CCC(=O)O | inactive
CCCCOC=O | inactive
CCCCCOC(=O)CCCCC | inactive
c1ccccc1 | inactive
CCCCCCC(C)=O | inactive
CCCCCCCCCO | inactive
CCCCCCO | inactive
CCCCC(=O)O | inactive
CCC(=O)C(=O)CC | inactive
CCCCCCC(=O)[O-].[H+] | inactive
C=C(C)C1CCC(C)C(=O)C1 (stereo unspecified) | inactive

Biological target: T3, Or7a40 (Mus musculus) (UniProt Q9JHB2)
T3 sequence (whole entry): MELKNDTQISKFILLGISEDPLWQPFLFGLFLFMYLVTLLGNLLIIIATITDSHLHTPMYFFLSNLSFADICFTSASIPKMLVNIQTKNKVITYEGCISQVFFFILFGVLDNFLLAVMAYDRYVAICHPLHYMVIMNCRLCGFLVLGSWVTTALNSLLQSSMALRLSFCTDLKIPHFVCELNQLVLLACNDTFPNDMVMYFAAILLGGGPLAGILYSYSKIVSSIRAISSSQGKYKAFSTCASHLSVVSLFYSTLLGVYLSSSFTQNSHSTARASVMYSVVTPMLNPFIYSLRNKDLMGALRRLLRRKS
Conditions: stereoisomer not certain
How it was run: as §1

Compound | odorant receptor agonist call
CC(C)=CCCC(C)=CCO | inactive
CC12CCC(CC1=O)C2(C)C (stereo unspecified) | inactive
CCCCCCCC(=O)[O-].[H+] | inactive
CCCCCO | inactive
CCCCCCCCC(=O)O | inactive
CCCCCCCCCS | inactive
CCCCCCCO | inactive
CCCCCCCCO | inactive
CCCCOC(=O)C(C)OC(=O)CCC (stereo unspecified) | inactive
CCC(=O)O | inactive
CCCCOC=O | inactive
CCCCCOC(=O)CCCCC | inactive
c1ccccc1 | inactive
CCCCCCC(C)=O | inactive
CCCCCCCCCO | inactive
CCCCCCO | inactive
CCCCC(=O)O | inactive
CCC(=O)C(=O)CC | inactive
CCCCCCC(=O)[O-].[H+] | inactive
C=C(C)C1CCC(C)C(=O)C1 (stereo unspecified) | inactive

Source: the M2OR odorant receptor database
